SENP6 block: inhibitors of human SENP6 protease. inhibition, % at 10 µM. Q9GZR1. hit rate 1.8% among 330,000. AID 2599. Recombinant SENP6 catalytic domain, aminoluciferin luminescence;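 active = inhibition above about 50% at the single tested dose, limit read from the data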;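 also: plate controls were DMSO wells with enzyme for no effect and DMSO wells lacking enzyme for full effect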
Target sequence (Q9GZR1 628-1112 limits assumed): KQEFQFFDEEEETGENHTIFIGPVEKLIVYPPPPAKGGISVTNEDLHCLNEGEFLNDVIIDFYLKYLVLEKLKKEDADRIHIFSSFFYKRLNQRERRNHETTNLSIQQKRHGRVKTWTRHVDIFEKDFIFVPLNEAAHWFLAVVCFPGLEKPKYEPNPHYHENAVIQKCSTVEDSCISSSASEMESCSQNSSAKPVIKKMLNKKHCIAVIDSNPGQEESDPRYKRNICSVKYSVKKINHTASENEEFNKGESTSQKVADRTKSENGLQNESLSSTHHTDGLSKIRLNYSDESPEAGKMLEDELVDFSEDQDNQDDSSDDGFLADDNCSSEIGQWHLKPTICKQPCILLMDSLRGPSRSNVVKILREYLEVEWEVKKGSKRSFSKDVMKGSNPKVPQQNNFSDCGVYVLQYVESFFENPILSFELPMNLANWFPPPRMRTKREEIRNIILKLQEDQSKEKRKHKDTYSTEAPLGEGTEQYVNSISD
SENP7 block: blocks the human protease SENP7. AID 434973. hit rate 1.5% among 330,000. recombinant SENP7, Z-RLRGG-aminoluciferin luminescence, 40 min. Q9BQF6. inhibition, % at 5 µM;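 active = inhibition above about 50% at the single test dose, limit read from the data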;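 also: plate controls were DMSO with enzyme for no effect and no enzyme buffer wells for full effect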
SENP8 block-1: inhibitors of human SENP8 protease; Q96LD8; recombinant SENP8, Nedd8 substrate fluorescence; inhibition, % at 20 µM; hit rate 0.64% among 360,000; AID 602440; in the data active = inhibition mostly above about 40%, no sharp cut-off; inactive = mostly below about 27%
Target sequence (Q96LD8 whole entry, looked up): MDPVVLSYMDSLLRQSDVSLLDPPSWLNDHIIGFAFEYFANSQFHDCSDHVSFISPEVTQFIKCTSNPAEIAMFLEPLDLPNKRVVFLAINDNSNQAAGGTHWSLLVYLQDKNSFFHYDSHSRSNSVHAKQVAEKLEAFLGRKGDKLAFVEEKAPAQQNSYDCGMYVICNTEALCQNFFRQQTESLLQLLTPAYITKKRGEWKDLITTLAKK
SENP1 FRET inh: blocks the human SENP1 SUMO protease catalytic domain; Q9P0U3; recombinant SENP1 catalytic domain, CyPet-SUMO1-YPet FRET cleavage; inhibition, % at 10 µM; hit rate 0.21% among 360,000; AID 624204;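 active = inhibition at least 30% at 10 µM, raw YFP signal under a set limit, fluorescence ratio 0.5 to 1.5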;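 also: 0% = enzyme with DMSO and 100% = no enzyme wells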
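System: Recombinant human SENP1 catalytic domain, His6-tagged | Incubation: Enzyme reaction for 50 min at room temperature, dark | Medium: Tris pH 8 with BME, BSA, NP40 and catalase | Also added: 25 nM SUMO1 FRET substrate | Compound: 10 µM single point, 0.5% DMSO | Measured by: FRET fluorescence in CFP and YFP emission channels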
SENP8 block-2: blocks the human protease SENP8; Q96LD8; purified SENP8, Z-RLRGG-aminoluciferin cleavage, luminescence; inhibition, % at 10 µM; hit rate 1.2% among 330,000; in the data active = inhibition above about 50%
SENP8 confirm: confirmation of human SENP8 protease inhibitors; inhibition, % at 12.5 µM; Recombinant SENP8, Z-RLRGG-aminoluciferin luminescence, 60 min; AID 488912; shares compounds with SENP7 block; hit rate 40% among 6,200;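 active = mean inhibition across replicates above about 50%, limit read from the data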
SENP6 confirm: human SENP6 inhibition, confirmed. shares compounds with SENP7 block. inhibition, % at 12.5 µM. AID 488915. recombinant SENP6, Z-RLRGG-aminoluciferin luminescence. hit rate 58% among 6,200
SENP7 confirm: confirmation of human SENP7 protease inhibitors | recombinant SENP7, Z-RLRGG-aminoluciferin luminescence, 40 min | AID 488917 | inhibition, % at 12.5 µM | hit rate 69% among 6,200 | shares compounds with SENP7 block
Casp3 SENP sel: caspase-3 inhibition (SENP selectivity assay); shares compounds with SENP7 block; purified caspase-3, Z-DEVD-aminoluciferin luminescence, 60 min; inhibition, % at 12.5 µM; hit rate 60% among 6,200;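 active = mean inhibition above about 50%, limit read from the data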;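 also: plate controls were enzyme with DMSO for no effect and wells without caspase-3 for full effect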
Luc interf: counter-screen for SENP inhibitors: luminescence interference | shares compounds with SENP7 block | Pre-incubated SENP8/Z-RLRGG-aminoluciferin, luciferase luminescence interference | inhibition, % at 12.5 µM | hit rate 39% among 6,200;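 active = mean inhibition above about 50% when retested at one dose, limit read from the data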;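 also: plate controls were DMSO wells with completed reaction for no effect and substrate without enzyme for full effect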
The depositor's hits bear a star; nt = not tested or not shown. This is a sample that favours compounds with a hit; in the whole collection about 2.5% have one here.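 The calls were made as follows, unless noted: active = mean inhibition above about 50% in the one-dose retest (limit read from the data); inactive = the rest.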

SMILES	SENP6 block	SENP7 block	SENP8 block-1	SENP1 FRET inh	SENP8 block-2	SENP8 confirm	SENP6 confirm	SENP7 confirm	Casp3 SENP sel	Luc interf
CCOC(=O)c1ccc(-c2ccc3c(=O)c4ccccc4n(C)c3c2)cc1F	-7.6	12.7	-473.9	-29.6	1.7	nt	nt	nt	nt	nt
Cc1ccc(C(=O)Nc2nc3c(s2)CCCC3)o1	94.1*	92.8*	-54.3	-0.5	81.7*	11.2	89.6*	100.0*	93.1*	29.4
O=C(Nc1ccc(F)c(F)c1)c1ccc2c(c1)OCO2	71.1*	-4.7	5.2	1.1	66.9*	73.4*	74.4*	90.8*	76.1*	48.2
CCOc1ccc(-c2ccc(SCC)nn2)cc1	65.4*	90.1*	0.1	0.8	79.7*	58.7*	68.3*	85.2*	74.3*	25.2
Cc1cccc(C)c1NC(=O)C1(C)CN(S(C)(=O)=O)CC(=O)N1CC(F)(F)F (centres undefined)	nt	nt	27.6	-3.7	nt	nt	nt	nt	nt	nt
CN(C)C(CNC(=S)Nc1ccc(Cl)cc1)c1cccnc1 (centres undefined)	12.0	-6.4	10.7	-0.7	0.8	nt	nt	nt	nt	nt
Cc1[nH]n(C(N)=S)c(=O)c1N=Nc1ccc2ccccc2c1	nt	nt	6.2	6.6	nt	nt	nt	nt	nt	nt
CCOC(=O)C(C)On1c(-c2ccccc2)nc2ccc([N+](=O)[O-])cc21 (centres undefined)	84.0*	76.5*	14.6	1.1	71.2*	27.6	25.0	66.3*	58.9*	60.9*
Nc1c(N2CCCC2)cc(Cl)c2nonc12	91.4*	49.5	13.4	60.8*	83.4*	45.8	85.6*	74.5*	10.6	1.7
O=C(/C=C/c1cccs1)c1ccc(N2CCOCC2)cc1	84.2*	87.4*	-1.2	14.1	72.0*	38.4	81.7*	93.2*	37.8	23.9
Cn1cnnc1SCC(=O)c1cc2ccccc2oc1=O	-15.4	66.7*	-31.4	-28.8	3.8	9.9	8.7	3.5	-2.4	-5.9
Cc1cc(C)c(C(=O)COC(=O)[C@H](C)Nc2ccc(C(F)(F)F)cc2[N+](=O)[O-])c(C)c1	-1.3	-0.7	14.2	0.0	-3.4	nt	nt	nt	nt	nt
C(#CC1CCCCC1)c1ccc2c(c1)COc1c3ccccc3nn1-2	37.3	18.7	-2.1	0.0	16.4	nt	nt	nt	nt	nt
Fc1cccc(NC(=S)Nc2cccc3ccccc23)c1	56.9*	29.5	-392.8	-7.1	27.5	-22.2	-15.8	-9.3	-10.8	-5.2
Cc1ccc(NC(=O)CN(C)C(=O)c2cc3ccccc3o2)cc1	-2.1	4.3	7.5	-0.5	2.1	nt	nt	nt	nt	nt
CCc1ccc2oc(-c3ccc(OC)cc3)cc(=Nc3cccc(C(=O)O)c3)c2c1	-1.0	96.9*	-436.9	0.6	85.8*	82.7*	84.7*	95.0*	79.4*	63.0*
CC(C)Oc1ccc(C(=O)NCC(=O)N2CCN(S(=O)(=O)/C=C/c3ccccc3)CC2)cc1	1.0	-6.8	13.8	-1.0	4.7	nt	nt	nt	nt	nt
COc1cc(C)nc(NS(=O)(=O)c2ccc(C)cc2)n1	4.0	3.7	28.3	-0.6	-10.4	nt	nt	nt	nt	nt
O=C(OCc1ccc(Cl)c(Cl)c1)c1ccc[nH]1	58.8*	32.5	15.4	-0.6	46.7	54.1*	50.8*	81.8*	26.5	70.9*
CN1CCN(c2ccc(NC(=O)CSc3nnnn3-c3ccccc3Cl)cc2)CC1	-3.6	-13.7	14.0	-0.1	-17.5	nt	nt	nt	nt	nt
CC(=O)N(C)c1ccc(NC(=S)Nc2cccc3ccccc23)cc1	67.6*	46.6	-423.4	-22.5	58.7*	-22.1	-9.6	2.6	-3.1	-1.1
Cc1cccc(NC(=O)/C=C/c2cccs2)n1	67.2*	71.5*	6.6	-2.1	36.1	56.3*	54.6*	84.0*	76.7*	66.0*
c1ccc(-c2cn3c4c(sc3n2)CCCC4)cc1	96.6*	-5.9	14.6	1.6	95.5*	89.7*	94.8*	102.6*	94.9*	29.3
CC(Sc1nc(N)cc(=O)[nH]1)C(=O)Nc1ccc(N2CCOCC2)cc1 (centres undefined)	nt	nt	-1.3	-0.8	nt	nt	nt	nt	nt	nt
CSc1ccc(NC(=O)Nc2cc(C)ccn2)cc1	48.9	77.9*	17.5	0.2	29.2	13.1	30.4	30.9	34.7	11.0
SMILES	SENP6 block	SENP7 block	SENP8 block-1	SENP1 FRET inh	SENP8 block-2	SENP8 confirm	SENP6 confirm	SENP7 confirm	Casp3 SENP sel	Luc interf
Cc1cccc2sc(N(CCN(C)C)C(=O)C3CCN(S(=O)(=O)c4cccs4)CC3)nc12	-2.3	-6.5	16.1	-2.7	1.9	nt	nt	nt	nt	nt
O=C(Nc1ccc(F)cc1)c1ccccc1F	19.8	2.3	11.7	-0.9	1.5	nt	nt	nt	nt	nt
O=c1oc(Nc2ccccc2Cl)nc2ccccc12	nt	nt	-96.6	0.7	nt	nt	nt	nt	nt	nt
CCOC(=O)C(=NO)C1=CSC2=NNC(C)(C)N12	nt	nt	5.5	1.5	nt	nt	nt	nt	nt	nt
O=C(Oc1ccc2ccc(O)cc2c1)c1ccccc1Cl	89.1*	70.1*	11.5	0.6	73.8*	-20.3	76.2*	91.0*	33.5	67.0*
Cc1nn2cc(-c3cccc(Cl)c3)cnc2c1Br	-16.8	80.5*	13.0	3.0	26.3	9.1	11.4	37.5	32.7	1.2
CCOC(=O)c1nc2cc3n(c(C)c-2c1C)C(C)C(CC)=C3C (centres undefined)	-15.8	-2.7	-343.7	-13.1	-7.0	nt	nt	nt	nt	nt
N#C/C(=C(/O)c1ccc(-c2cccc([N+](=O)[O-])c2)o1)c1nc2ccccc2s1	97.1*	24.6	-23.4	-20.1	93.4*	12.6	25.7	18.3	4.2	8.8
O=[N+]([O-])c1cccc(-c2nc(-c3ccncc3)no2)c1	5.6	9.3	24.2	0.5	-15.4	nt	nt	nt	nt	nt
COC(=O)c1ccc(COc2c(F)c(F)cc(F)c2F)o1	-16.0	-6.6	5.8	0.9	-13.4	nt	nt	nt	nt	nt
O=C(CN(c1ccc(F)cc1)S(=O)(=O)c1ccc2c(c1)OCCO2)NCc1ccccn1	-15.9	-1.7	19.6	0.9	-7.7	nt	nt	nt	nt	nt
Cc1[nH]n(-c2ccccc2)c(=O)c1-c1ccccc1	5.2	4.9	12.4	-3.3	2.2	nt	nt	nt	nt	nt
O=C(C(=O)N1CCN(c2ccccc2)CC1)c1ccco1	nt	nt	12.2	1.6	nt	nt	nt	nt	nt	nt
O=C1COc2ccc(C(=O)COC(=O)Cc3ccsc3)cc2N1	9.1	3.5	-40.9	1.0	2.8	nt	nt	nt	nt	nt
Cc1ccc(C(=O)CSc2ccccn2)cc1	69.2*	51.4*	14.6	1.1	50.9*	4.7	34.6	-11.2	75.7*	68.4*

Bioassay records deposited in PubChem by Sanford-Burnham Center for Chemical Genomics.
